# Key:
# Mus musculus [1] = assay: Induction of weight loss in C3H/HeN mouse at 377 umol/kg, ip after 60 days (reference value: 24.5 +/- 3.5 %); format: functional
# Mus musculus [2] = assay: Induction of weight loss in C3H/HeN mouse at 1130 umol/kg, ip after 18 days (reference value: 12.8 +/- 1.5 %); format: functional
# Mus musculus [3] = assay: Induction of weight loss in C3H/HeN mouse at 4.2 umol/kg, ip after 60 days (reference value: 27.7 +/- 4.6 %); format: functional
# Mus musculus [4] = assay: Induction of weight loss in C3H/HeN mouse at 4.2 umol/kg, ip after 60 days (reference value: 33.3 +/- 5.0 %); format: functional
# Mus musculus [5] = assay: Induction of weight loss in C3H/HeN mouse at 12.6 umol/kg, ip after 60 days (reference value: 41.6 +/- 8.7 %); format: functional
# Mus musculus [6] = assay: Induction of weight loss in C3H/HeN mouse at 1.4 umol/kg, ip after 60 days (reference value: 31.5 +/- 8.2 %); format: functional
# Mus musculus [7] = assay: Induction of weight loss in C3H/HeN mouse at 0.47 umol/kg, ip after 60 days (reference value: 27.7 +/- 4.6 %); format: functional
# Mus musculus [8] = assay: Induction of weight loss in C3H/HeN mouse at 4.2 umol/kg, ip after 60 days (reference value: 30.1 +/- 5.9 %); format: functional
# Mus musculus [9] = assay: Toxicity in C3H/HeN mouse assessed as difficulty in eating at 4.2 uM/kg, ip after 60 days; format: organism-based; details: in vivo, 1440 h
# Mus musculus [10] = assay: Toxicity in C3H/HeN mouse assessed as perceptible deterioration in health at 4.2 uM/kg, ip after 60 days; format: organism-based; details: in vivo, 1440 h
# Procedure, shortened: (§1)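 Male C3H/HeN mice, about 50 days old and in groups of 4, received one ip dose in 42% aqueous DMSO on day 1 after 7–10 days of baseline monitoring; vehicle-only animals served as controls. Food and water intake and body weight were recorded 2–3 times weekly for 60 days. General health was checked by observing clinical signs.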
# Mus musculus [11] = assay: Toxicity in C3H/HeN mouse assessed as difficulty in drinking at 4.2 uM/kg, ip after 60 days; format: organism-based; details: in vivo, 1440 h
# Mus musculus [12] = assay: Toxicity in C3H/HeN mouse assessed as loss of appetite at 4.2 uM/kg, ip after 60 days; format: organism-based; details: in vivo, 1440 h; procedure, shortened: as §1
# Mus musculus [13] = assay: Induction of weight loss in C3H/HeN mouse at 37.8 umol/kg, ip after 60 days (reference value: 35.6 +/- 3.1 %); format: functional
# Mus musculus [14] = assay: Toxicity in C3H/HeN mouse assessed as mortality at 12.6 umol/kg, ip; format: organism-based; details: in vivo
# Procedure, shortened: (§2)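 Male C3H/HeN mice, about 50 days old, in groups of 4. Baseline body weight and food and water intake were recorded for 7–10 days before treatment. A single ip injection in 42% aqueous DMSO was given on day 1, with vehicle-only controls. Body weight and food and water intake were then monitored 2–3 times per week for 60 days, with deaths noted.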
# Mus musculus [15] = assay: Induction of weight loss in C3H/HeN mouse at 12.6 umol/kg, ip after 60 days (reference value: 18.8 +/- 1.8 %); format: functional
# Mus musculus [16] = assay: Induction of weight loss in C3H/HeN mouse at 37.8 umol/kg, ip after 60 days (reference value: 31.5 +/- 8.2 %); format: functional
# Mus musculus [17] = assay: Toxicity in C3H/HeN mouse assessed as mortality at 4.2 umol/kg, ip after 15 days; format: organism-based; details: in vivo, 360 h; procedure, shortened: as §2
# Mus musculus [18] = assay: Induction of weight loss in C3H/HeN mouse at 4.2 umol/kg, ip after 60 days (reference value: 26.1 +/- 7.8 %); format: functional
# Mus musculus [19] = assay: Toxicity in C3H/HeN mouse assessed as mortality at 4.2 umol/kg, ip; format: organism-based; details: in vivo; procedure, shortened: as §2
# Mus musculus [20] = assay: Induction of weight loss in C3H/HeN mouse at 0.42 umol/kg, ip after 60 days (reference value: 23.6 +/- 3.7 %); format: functional
# Mus musculus [21] = assay: Induction of weight loss in C3H/HeN mouse at 0.14 umol/kg, ip after 60 days (reference value: 41.6 +/- 8.7 %); format: functional
# Mus musculus [22] = assay: Induction of weight loss in C3H/HeN mouse at 1.4 umol/kg, ip after 60 days (reference value: 26.1 +/- 7.9 %); format: functional
# Mus musculus [23] = assay: Induction of weight loss in C3H/HeN mouse at 50.2 umol/kg, ip after 60 days (reference value: 27.4 +/- 9.4 %); format: functional
# Mus musculus [24] = assay: Induction of weight loss in C3H/HeN mouse at 37.8 umol/kg, ip after 60 days (reference value: 23.9 +/- 4.6 %); format: functional
# Mus musculus [25] = assay: Toxicity in C3H/HeN mouse assessed as mortality at 117 umol/kg, ip; format: organism-based; details: in vivo; procedure, shortened: as §2
compound,measurement,setting,value
CN(N=O)C(=O)N[C@@H](C=O)[C@@H](O)[C@H](O)[C@H](O)CO [STREPTOZOCIN],Activity,Mus musculus [1],23.7%
same,Activity,Mus musculus [2],-22.1%
Cn1c(C[N+](C)(C)Cc2ccc(/C=C/C(=O)N3CC(CCl)c4c3cc(O)c3ccccc43)cc2)ccc1[N+](=O)[O-].[Br-] (centres undefined),Activity,Mus musculus [3],18.8%
Cn1c(C[N+](C)(C)CCCCCCC(=O)N2CC(CCl)c3c2cc(N)c2ccccc32)ccc1S(C)(=O)=O.O=C([O-])C(F)(F)F (centres undefined),Activity,Mus musculus [4],11.6%
same,Activity,Mus musculus [5],2.9%
Cn1c(C[N+](C)(C)Cc2ccc(/C=C/C(=O)N3CC(CCl)c4c3cc(N)c3ccccc43)cc2)ccc1[N+](=O)[O-].[Br-] (centres undefined),Activity,Mus musculus [6],19%
same,Activity,Mus musculus [7],38.3%
same,Activity,Mus musculus [8],-4.1%
same,Activity,Mus musculus [9],Non-toxic
same,Activity,Mus musculus [10],Non-toxic
same,Activity,Mus musculus [11],Non-toxic
same,Activity,Mus musculus [12],Non-toxic
CC1CN(C(=O)/C=C/c2ccc(C[N+](C)(C)Cc3ccc([N+](=O)[O-])n3C)cc2)c2cc(N)c3ccccc3c21.[Br-] (centres undefined),Activity,Mus musculus [13],43.2%
same,Activity,Mus musculus [3],26%
Cn1c(C[N+](C)(C)CCCCCC(=O)N2CC(CCl)c3c2cc(N)c2ccccc32)ccc1S(C)(=O)=O.O=C([O-])C(F)(F)F (centres undefined),Activity,Mus musculus [14],Toxic
same,Activity,Mus musculus [4],16.8%
Cn1c(C[N+](C)(C)Cc2ccc(/C=C/C(=O)N3CC(CO)c4c3cc(N)c3ccccc43)cc2)ccc1[N+](=O)[O-].[Br-] (centres undefined),Activity,Mus musculus [15],23.7%
same,Activity,Mus musculus [16],18.8%
CN(Cc1ccc(/C=C/C(=O)N2CC(CCl)c3c2cc(N)c2ccccc32)cc1)Cc1ccc([N+](=O)[O-])n1C (centres undefined),Activity,Mus musculus [17],Toxic
same,Activity,Mus musculus [18],21%
C[N+](C)(C)Cc1ccc(/C=C/C(=O)N2CC(CCl)c3c2cc(N)c2ccccc32)cc1.[Cl-] (centres undefined),Activity,Mus musculus [7],17%
same,Activity,Mus musculus [19],Toxic
CC1CN(C(=O)/C=C/c2ccc(C[N+](C)(C)Cc3ccc(S(C)(=O)=O)n3C)cc2)c2cc(N)c3ccccc3c21.[Br-] (centres undefined),Activity,Mus musculus [13],30.4%
Cn1c(C[N+](C)(C)Cc2ccc(/C=C/C(=O)N3CC(CCl)c4c3cc(N)c3ccccc43)cc2)ccc1S(C)(=O)=O.[Br-] (centres undefined),Activity,Mus musculus [20],-7.6%
same,Activity,Mus musculus [21],44.1%
same,Activity,Mus musculus [22],-22.8%
Cn1c(C[N+](C)(C)Cc2ccc(/C=C/C(=O)N3CC(CO)c4c3cc(N)c3ccccc43)cc2)ccc1S(C)(=O)=O.[Br-] (centres undefined),Activity,Mus musculus [23],42.6%
same,Activity,Mus musculus [24],36.8%
same,Activity,Mus musculus [25],Toxic

# Source: ChEMBL document CHEMBL1938280, “Weight loss effects of quaternary salts of 5-amino-1-(chloromethyl)-1,2-dihydro-3H-benz[e]indoles; structure-activity relationships” (Bioorg Med Chem, 2012)
